Experiments:
[1] = Inhibition against Aminopeptidase P from bovine.; type: single protein
Outline: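 Source was bovine lung membrane-bound enzyme purified to homogeneity. Substrate 0.5 mM Arg-Pro-Pro, 0.1 M Hepes pH 8.0, with fluorimetric detection of released arginine. IC50 by linear regression of rate vs log [inhibitor] (linear part), using 10 concentrations near a preliminary estimate, in triplicate.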

[2] = Inhibition against Aminopeptidase P from Escherichia coli.
Outline: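 Recombinant E. coli AP-P, preincubated with 0.73 mM MnCl2 (0.02 mM residual in assay). Hydrolysis of 0.5 mM Arg-Pro-Pro in 0.1 M Hepes pH 8.0 tracked by fluorescence of free arginine. IC50 by linear regression of rate vs log inhibitor concentration over 10 concentrations, triplicate each.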

Xaa-Pro aminopeptidase 1 [3] = molecular target: T1, Xaa-Pro aminopeptidase 1 (Homo sapiens, UniProt Q9NQW7); assay: Inhibition against Aminopeptidase P from human platelets.
Outline: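 Enzyme from human platelets: washed in PBS with prostacyclin, freeze-thawed, sonicated; the 43000g 2 h supernatant was used. Substrate 0.5 mM Arg-Pro-Pro, 0.1 M Hepes pH 8.0, fluorimetric arginine read-out. IC50 from triplicate rates at 10 concentrations, by linear regression of rate vs log concentration.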

Xaa-Pro aminopeptidase 1 [4] = molecular target: T1, Xaa-Pro aminopeptidase 1; assay: Inhibition against cytosolic Aminopeptidase P from human heart.
Outline: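 Human heart homogenate in 0.1 M potassium phosphate pH 6.8: the 40000g supernatant, or enzyme partly purified on TNB-thiol agarose with dithiothreitol elution and exchange into Hepes. Assayed with 0.5 mM Arg-Pro-Pro, 0.1 M Hepes pH 8.0; arginine measured by fluorescence. IC50 by linear regression, 10 concentrations in triplicate.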

Xaa-Pro aminopeptidase 2 [5] = molecular target: Xaa-Pro aminopeptidase 2 (Homo sapiens, UniProt O43895); assay: Inhibition against membrane bound human aminopeptidase P
Outline: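 Partially purified membrane-bound AP-P from human or cynomolgus lung, released from microsomes by phosphatidylinositol-specific phospholipase C and then centrifuged. Triplicate rates at 10 inhibitor levels; IC50 by linear regression of the linear part of the rate vs log concentration plot.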

Xaa-Pro aminopeptidase 2 [6] = molecular target: T2, Xaa-Pro aminopeptidase 2 (Rattus norvegicus, UniProt Q99MA2); assay: Activity against membrane bound rat aminopeptidase P
T2 sequence (Q99MA2 whole entry): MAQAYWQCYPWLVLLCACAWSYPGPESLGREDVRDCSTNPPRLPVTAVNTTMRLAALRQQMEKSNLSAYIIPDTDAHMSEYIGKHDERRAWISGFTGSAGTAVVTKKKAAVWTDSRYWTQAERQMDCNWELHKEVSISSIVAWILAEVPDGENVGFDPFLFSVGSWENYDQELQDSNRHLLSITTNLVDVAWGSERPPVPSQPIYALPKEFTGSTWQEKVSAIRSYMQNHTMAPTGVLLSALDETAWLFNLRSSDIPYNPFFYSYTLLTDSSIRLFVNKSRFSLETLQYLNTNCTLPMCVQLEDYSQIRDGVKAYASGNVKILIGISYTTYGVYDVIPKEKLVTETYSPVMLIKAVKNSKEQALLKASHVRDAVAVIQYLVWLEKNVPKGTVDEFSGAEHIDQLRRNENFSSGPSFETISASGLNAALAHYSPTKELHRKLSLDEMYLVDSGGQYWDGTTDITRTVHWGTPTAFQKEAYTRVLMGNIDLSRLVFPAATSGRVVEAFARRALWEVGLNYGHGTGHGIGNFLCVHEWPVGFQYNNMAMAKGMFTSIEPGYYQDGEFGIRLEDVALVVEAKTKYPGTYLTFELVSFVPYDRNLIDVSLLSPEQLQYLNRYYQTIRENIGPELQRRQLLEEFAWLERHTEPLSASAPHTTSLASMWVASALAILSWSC
Outline: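 Membrane-bound AP-P purified to homogeneity from rat lung; 0.5 mM Arg-Pro-Pro substrate in 0.1 M Hepes, pH 8.0; free arginine release read by fluorescence. IC50 from 10 inhibitor concentrations around an approximate value, each in triplicate, by linear regression of the linear portion of rate vs log inhibitor concentration.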

T1 sequence (Q9NQW7 whole entry): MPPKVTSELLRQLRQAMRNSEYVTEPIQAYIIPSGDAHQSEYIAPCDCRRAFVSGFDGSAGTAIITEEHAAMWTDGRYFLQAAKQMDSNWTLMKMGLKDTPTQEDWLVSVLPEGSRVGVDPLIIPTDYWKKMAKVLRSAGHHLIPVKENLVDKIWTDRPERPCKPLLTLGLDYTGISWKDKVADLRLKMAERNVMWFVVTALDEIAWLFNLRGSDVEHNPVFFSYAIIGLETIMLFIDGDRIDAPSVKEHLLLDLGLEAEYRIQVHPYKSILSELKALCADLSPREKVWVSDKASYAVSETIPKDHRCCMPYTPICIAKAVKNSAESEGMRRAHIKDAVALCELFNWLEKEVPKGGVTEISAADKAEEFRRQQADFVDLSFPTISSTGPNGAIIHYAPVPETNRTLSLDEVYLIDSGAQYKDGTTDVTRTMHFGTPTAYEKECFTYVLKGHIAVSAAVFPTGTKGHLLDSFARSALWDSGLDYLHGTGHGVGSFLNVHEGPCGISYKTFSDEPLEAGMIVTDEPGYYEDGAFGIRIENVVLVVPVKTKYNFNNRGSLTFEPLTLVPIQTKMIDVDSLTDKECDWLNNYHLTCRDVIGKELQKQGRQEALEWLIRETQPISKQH
Xaa-Pro aminopeptidase 2 (Homo sapiens, UniProt O43895), sequence (O43895 whole entry): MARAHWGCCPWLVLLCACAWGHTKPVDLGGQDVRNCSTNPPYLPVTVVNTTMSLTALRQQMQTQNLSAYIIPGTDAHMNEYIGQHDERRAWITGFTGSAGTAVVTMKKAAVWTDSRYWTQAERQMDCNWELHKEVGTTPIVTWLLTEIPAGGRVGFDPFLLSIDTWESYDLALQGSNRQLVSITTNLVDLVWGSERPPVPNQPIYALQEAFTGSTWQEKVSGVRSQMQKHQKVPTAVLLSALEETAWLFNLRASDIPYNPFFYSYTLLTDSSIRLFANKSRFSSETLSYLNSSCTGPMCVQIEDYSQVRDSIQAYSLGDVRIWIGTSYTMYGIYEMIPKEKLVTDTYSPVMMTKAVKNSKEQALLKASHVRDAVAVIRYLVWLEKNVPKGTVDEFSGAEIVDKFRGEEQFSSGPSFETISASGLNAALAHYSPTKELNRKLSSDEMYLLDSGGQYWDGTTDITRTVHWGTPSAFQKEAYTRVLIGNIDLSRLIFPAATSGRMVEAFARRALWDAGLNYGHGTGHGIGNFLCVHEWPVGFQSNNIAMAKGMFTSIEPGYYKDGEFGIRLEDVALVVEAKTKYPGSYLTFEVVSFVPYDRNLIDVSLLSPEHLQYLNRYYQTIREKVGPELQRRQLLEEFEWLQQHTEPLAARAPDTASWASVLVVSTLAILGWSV

| SMILES | IC50 [1] [µM] | IC50 [2] [µM] | IC50 (Xaa-Pro aminopeptidase 1 [3]) [µM] | IC50 (Xaa-Pro aminopeptidase 1 [4]) [µM] | IC50 (Xaa-Pro aminopeptidase 2 [5]) [µM] | IC50 (Xaa-Pro aminopeptidase 2 [6]) [µM] |
| --- | --- | --- | --- | --- | --- | --- |
| C[C@H](NC(=O)[C@@H]1CCCN1C(=O)[C@@H]1C[C@@H](O)CN1C(=O)[C@@H](O)[C@H](N)Cc1ccccc1)C(N)=O | > 2000 | 160 | > 2000 | > 2000 |  |  |
| C[C@H](NC(=O)[C@@H]1CCCN1C(=O)[C@@H]1CCCN1C(=O)[C@@H](O)[C@H](N)Cc1ccccc1)C(N)=O | 9.4 | 9 | 18 | 21 |  |  |
| NC(=O)[C@@H]1CCCN1C(=O)[C@@H]1CCCN1C(=O)[C@@H](O)[C@H](N)Cc1ccccc1 | 1300 | 16 | 250 | 45 |  |  |
| C[C@H](NC(=O)[C@@H]1CCCN1C(=O)[C@@H]1CSCN1C(=O)[C@@H](O)[C@H](N)Cc1ccccc1)C(N)=O | 34 | 41 |  | 82 |  |  |
| C[C@H](NC(=O)[C@@H]1CCCN1C(=O)C1CCCC1S)C(N)=O (stereo in doubt; 12) | 10 |  |  | 6.3 | 29 | 3.4 |
| C[C@H](NC(=O)[C@@H]1CCCN1C(=O)C1CCCC1S)C(N)=O (stereo in doubt; 13) | 300 | > 3000 |  | 53 | 390 | 150 |
| C[C@H](NC(=O)[C@@H]1CCCN1C(=O)C1CCCCC1C(=O)NO)C(N)=O (stereo in doubt; 14) | 50 | 130 |  | > 3000 |  |  |
| C[C@H](NC(=O)[C@@H]1CCCN1C(=O)C1CCCCC1C(=O)NO)C(N)=O (stereo in doubt; 15) | > 500 | > 2000 |  | > 2000 |  |  |
| C[C@H](NC(=O)[C@@H]1CCCN1C(=O)C1CCCCC1C(=O)NO)C(N)=O (stereo in doubt; 16) | > 5000 | 2000 |  | > 5000 |  |  |

From ChEMBL document CHEMBL1132257, “Apstatin analogue inhibitors of aminopeptidase P, a bradykinin-degrading enzyme” (J Med Chem, 1999)
